# Screening results as filed in PubChem BioAssay.
# Compounds with a hit are over-represented: about 5.8% of the library has one in this group of screens.
# KDM4C inh: KDM4C (human) demethylase inhibition; inhibition, % at 12.5 µM; GST-KDM4C 2-372, H3K9me3 peptide, LANCE TR-FRET; 96,000 compounds, 0.15% hits;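 active = mean replicate inhibition above about 25%, with at least 55% of replicates also reaching it, limit read from the data, passing the limit was not always enough; inconclusive = only one of those two conditions met; inactive = neither condition met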
# Target sequence (Q9H3R0 2-372 limits assumed): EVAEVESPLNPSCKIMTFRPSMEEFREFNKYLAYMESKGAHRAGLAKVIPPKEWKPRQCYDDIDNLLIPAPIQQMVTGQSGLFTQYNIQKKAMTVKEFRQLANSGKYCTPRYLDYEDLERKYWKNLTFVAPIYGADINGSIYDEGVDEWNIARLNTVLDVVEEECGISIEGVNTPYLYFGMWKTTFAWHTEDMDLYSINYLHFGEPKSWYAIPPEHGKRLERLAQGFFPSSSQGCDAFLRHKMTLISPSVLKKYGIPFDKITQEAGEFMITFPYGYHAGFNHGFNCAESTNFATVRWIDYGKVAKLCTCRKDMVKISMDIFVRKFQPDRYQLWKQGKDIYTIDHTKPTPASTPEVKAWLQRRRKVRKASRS
#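 Material: GST-tagged GASC-1 (JMJD2C) catalytic fragment, aa 2-372 / Quantity: enzyme final amount 10 nM / Medium: HEPES buffer, pH 7.5, plus ascorbate / Doses: one test concentration per compound / Incubation: 30 min reaction, 60 min detection, RT / Measured by: LANCE TR-FRET / Read-out: inhibition from TR-FRET ratio decrease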
# IDH1 R132H inh: blocks human IDH1 R132H reductase activity; inhibition, % at 10 µM; diaphorase/resazurin fluorescence, 60 min; AID 624101; O75874; 70,000 compounds, 0.18% hits; in the data active = inhibition above about 34%; inconclusive = no clear call, values can overlap the other calls; inactive = below about 11%;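 note: 0% = DMSO and 100% = no enzyme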
# Target sequence (O75874 whole entry R132H): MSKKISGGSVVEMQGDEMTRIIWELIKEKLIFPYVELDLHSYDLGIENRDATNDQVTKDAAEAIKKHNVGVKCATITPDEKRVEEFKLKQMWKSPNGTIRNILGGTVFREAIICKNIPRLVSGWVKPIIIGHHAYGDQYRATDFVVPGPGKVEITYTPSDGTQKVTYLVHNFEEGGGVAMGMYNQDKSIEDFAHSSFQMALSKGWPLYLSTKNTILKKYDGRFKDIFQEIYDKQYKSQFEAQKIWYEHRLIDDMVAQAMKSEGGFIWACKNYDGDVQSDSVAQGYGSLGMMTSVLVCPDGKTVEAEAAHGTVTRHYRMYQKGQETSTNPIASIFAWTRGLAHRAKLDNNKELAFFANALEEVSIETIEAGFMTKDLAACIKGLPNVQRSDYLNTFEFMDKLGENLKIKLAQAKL
# Pf Dd2 inh: blocks growth of Plasmodium falciparum Dd2 parasites; activity change, % at 10 µM; AID 1159554; P. falciparum Dd2 growth, SYBR Green, 72 h; stronger effect = lower value; 94,000 compounds, 2.3% hits; in the data active = activity change below about -80%; inconclusive = no clear call, values can overlap the other calls
# T cruzi growth-1: blocks T. cruzi growth in NIH3T3 culture; T. cruzi beta-gal in NIH3T3, GalScreen luminescence, 90 h; inhibition, % at 8.34 µM; 77,000 compounds, 5.9% hits;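 active = mean inhibition above about 93%, with at least 55% of replicates each passing it, limit read from the data, passing the limit was not always enough; inconclusive = only one of those two conditions holds; inactive = neither condition holds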
# T cruzi growth-2: Trypanosoma cruzi proliferation inhibition | shares compounds with T cruzi growth-1 | T. cruzi beta-gal in NIH3T3, GalScreen luminescence, 90 h | inhibition, % at 8.35 µM | 5,600 compounds, 72% hits | AID 651739;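 active = mean replicate inhibition above about 95% and at least 55% of replicates individually reaching it, limit read from the data; inconclusive = only one of the two criteria is met; inactive = neither criterion is met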
# T cruzi growth-3: blocks T. cruzi growth in NIH3T3 host cells; shares compounds with T cruzi growth-1; T. cruzi beta-gal in NIH3T3, GalScreen luminescence, 90 h; inhibition, % at 2.09 µM; 5,600 compounds, 21% hits; AID 651740;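 active = mean inhibition above about 95%, with at least 55% of replicates also reaching it, limit read from the data; inconclusive = meets just one of the two conditions; inactive = meets neither condition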;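 note: plate controls were neutral control median for no effect and positive control median for full effect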
# 3T3 cytotox: NIH/3T3 (mouse) viability loss | shares compounds with T cruzi growth-1 | NIH/3T3 viability, CellTiter-Glo ATP luminescence, 90 h | cytotoxicity (signal decrease), % at 8.35 µM | 5,600 compounds, 14% hits | AID 651742;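 active = mean signal decrease across replicates above about 35% based on untreated-well scatter, with enough replicates individually passing, limit read from the data; inconclusive = no rule stated though some were filed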;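 note: 0% = median of neutral control wells and 100% = median of positive control wells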
# NIH3T3 tox 2: kills mouse NIH/3T3 fibroblasts; AID 651744; shares compounds with T cruzi growth-1; inhibition, % at 24.9 µM; 5,600 compounds, 56% hits; NIH/3T3 viability, CellTiter-Glo ATP luminescence, 90 h;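 active = mean loss of cell viability signal at or above a set limit, and enough replicates individually reaching it; inconclusive = meets only the mean limit or only the replicate share; inactive = meets neither condition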;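 note: 0% = median of neutral control wells and 100% = median of positive control wells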
# The depositor's hits bear a star; ? = inconclusive; nt = no result shown.
SMILES,KDM4C inh,IDH1 R132H inh,Pf Dd2 inh,T cruzi growth-1,T cruzi growth-2,T cruzi growth-3,3T3 cytotox,NIH3T3 tox 2
C[C@@H]1CN([C@@H](C)CO)S(=O)(=O)c2ccc(-c3ccccc3)cc2O[C@@H]1CN(C)Cc1cccc(F)c1,1.8,nt,-69.4,123.1*,92.2,112.1*,14.4,107.1*
COc1ccc(S(=O)(=O)N(C)C[C@@H]2OCCCC[C@H](C)Oc3ccc(NS(=O)(=O)c4ccc(F)cc4)cc3C(=O)N([C@@H](C)CO)C[C@@H]2C)cc1,-0.4,nt,-53.0,117.6*,108.4*,39.7,-27.4,-8.0
COc1ccc(NC(=O)Nc2ccc3c(c2)C(=O)N([C@H](C)CO)C[C@H](C)[C@H](CN(C)C)OCCCC[C@H](C)O3)cc1,-1.1,-2.9,42.9,35.6,nt,nt,nt,nt
COc1ccc(CN(C)C[C@H]2OCCCC[C@@H](C)Oc3ccc(NC(=O)Nc4ccc(OC)cc4)cc3C(=O)N([C@@H](C)CO)C[C@H]2C)cc1,-1.1,0.7,-56.8,104.5*,103.3*,46.8,11.1,105.7*
COc1ccc(S(=O)(=O)Nc2ccc3c(c2)C(=O)N([C@H](C)CO)C[C@@H](C)[C@@H](CN(C)S(=O)(=O)c2ccc(F)cc2)OCCCC[C@H](C)O3)cc1,0.3,nt,-57.3,95.5*,108.2*,33.4,-6.6,5.3
OC[C@@H]1[C@@H](c2ccc(C#CC3(O)CCCC3)cc2)[C@H]2CN(Cc3cccnc3)CCCCN12,-0.4,nt,7.0,118.8*,79.8,36.0,12.9,23.2
COc1cccc(-c2ccc3c(c2)[C@H]2[C@H](CCN2C(=O)CC2CC2)[C@H](CO)N3C)c1,2.1,nt,-9.1,9.1,nt,nt,nt,nt
O=C(Nc1ccccc1)N1CCCCN2[C@H](C1)[C@@H](c1ccc(-c3ccccc3)cc1)[C@@H]2CO,-0.8,nt,-32.8,83.0,nt,nt,nt,nt
O=C(C[C@H]1CC[C@H](NC(=O)C2CCOCC2)[C@H](CO)O1)Nc1ccccc1,-1.1,nt,35.8,nt,nt,nt,nt,nt
COc1ccc(C#Cc2ccc([C@@H]3[C@H]4CN(C(=O)Nc5ccccc5)CCCCN4[C@H]3CO)cc2)cc1,-1.0,nt,-70.1,106.5*,92.0,93.8,93.8*,106.5*
C[C@H](CO)N1C[C@H](C)[C@H](CN(C)S(=O)(=O)c2cccs2)Oc2ncc(-c3cccc(F)c3)cc2C1=O,-0.6,0.5,-42.6,62.7,nt,nt,nt,nt
C[C@@H]1CN([C@H](C)CO)C(=O)c2cc(NC(=O)C3CCCCC3)ccc2O[C@@H](C)CCCCO[C@H]1CN(C)Cc1ccc(C(F)(F)F)cc1,-1.2,nt,?,?,100.7*,109.1*,11.3,49.4*
Cc1ccc(S(=O)(=O)N(C)C[C@@H]2OCCCC[C@@H](C)Oc3ccc(NC(=O)Nc4ccccc4)cc3C(=O)N([C@@H](C)CO)C[C@H]2C)cc1,5.2,nt,-66.8,46.4,nt,nt,nt,nt
CCNC(=O)C[C@H]1CC[C@@H](NS(=O)(=O)c2ccc(F)cc2)[C@H](CO)O1,0.7,0.2,-6.6,nt,nt,nt,nt,nt
COCC#Cc1ccc2c(c1)O[C@@H](CN(C)Cc1cncnc1)[C@H](C)CN([C@@H](C)CO)S2(=O)=O,-0.1,-0.3,8.3,106.3*,106.4*,89.2,10.0,36.1*
COc1ccc(NC(=O)Nc2ccc3c(c2)C(=O)N([C@H](C)CO)C[C@H](C)[C@@H](CN(C)S(=O)(=O)c2ccc(F)cc2)OCCCC[C@H](C)O3)cc1,16.8,0.6,-49.4,113.1*,109.7*,38.6,15.3,2.3
CC(C)[C@@H]1CC[C@@]2(C)CCC[C@@](C)(O)[C@@H]2[C@H]1OC(=O)/C=C/c1ccccc1,nt,0.1,nt,nt,nt,nt,nt,nt
C[C@@H]1CN([C@H](C)CO)C(=O)Cc2cc(NC(=O)CCCCCC(=O)Nc3ccccc3N)ccc2O[C@H]1CN(C)Cc1ccc2c(c1)OCO2,-0.1,0.3,-40.0,34.5,nt,nt,nt,nt
Cc1noc(C)c1S(=O)(=O)Nc1ccc2c(c1)CC(=O)N([C@@H](C)CO)C[C@@H](C)[C@H](CN(C)Cc1ccc(Cl)c(Cl)c1)O2,-1.0,1.2,-22.9,-43.5,nt,nt,nt,nt
O=C(C[C@@H]1CC[C@@H]2[C@H](COC[C@H](O)CN2C(=O)Nc2ccc(Cl)c(Cl)c2)O1)NCc1ccc(Cl)c(Cl)c1,-0.6,nt,-3.6,106.8*,99.9*,73.9,43.2*,103.5*
CCCN(C)C[C@@H]1Oc2cc(C#Cc3ccccc3)ccc2S(=O)(=O)N([C@H](C)CO)C[C@@H]1C,-3.2,0.7,-77.7,43.9,nt,nt,nt,nt
COc1ccc(-c2ccc3c(c2)O[C@H](CN(C)C(=O)c2ccccc2F)[C@@H](C)CN([C@H](C)CO)S3(=O)=O)cc1,-2.3,-2.3,-59.3,107.8*,101.8*,47.9,5.6,36.0*
COc1ccc2c3c([nH]c2c1)[C@@H](CO)N(C(=O)NC(C)C)CC31CN(C(=O)c2cccnc2)C1,-0.4,nt,4.6,nt,nt,nt,nt,nt
COc1cccc(S(=O)(=O)N(C)C[C@@H]2OCc3ccccc3-c3ccccc3C(=O)N([C@@H](C)CO)C[C@@H]2C)c1,0.0,nt,-66.5,105.0*,30.3,-1.4,-4.3,8.1
C/C=C/c1ccc2c(c1)O[C@@H](CN(C)Cc1cncnc1)[C@H](C)CN([C@H](C)CO)S2(=O)=O,1.1,-0.3,-12.3,nt,nt,nt,nt,nt
SMILES,KDM4C inh,IDH1 R132H inh,Pf Dd2 inh,T cruzi growth-1,T cruzi growth-2,T cruzi growth-3,3T3 cytotox,NIH3T3 tox 2
O=C(Nc1ccccc1F)N1CCCCN2[C@H](CO)[C@H](c3ccc(-c4cccnc4)cc3)[C@@H]2C1,1.1,nt,29.8,113.0*,104.8*,28.9,-3.4,10.7
CO[C@@H]1CN(C)C(=O)c2ccc(NC(=O)Cc3ccccc3)cc2OC[C@@H](C)N(CCc2ccccc2)C[C@H]1C,0.2,0.2,-60.9,99.1*,99.7*,103.6*,-3.8,11.3
N#C[C@@H]1[C@@H](c2ccc(C3=CCCC3)cc2)[C@H](CO)N1C(=O)C1CCC1,4.0,nt,30.7,77.4,nt,nt,nt,nt
C[C@@H]1CCCCO[C@H](CN(C)C)[C@H](C)CN([C@@H](C)CO)C(=O)c2cc(NC(=O)Nc3cccc4ccccc34)ccc2O1,-1.1,-5.2,-37.3,73.9,nt,nt,nt,nt
C[C@@H]1CN([C@@H](C)CO)C(=O)c2cccc(NC(=O)Nc3ccc(C(F)(F)F)cc3)c2O[C@H]1CN(C)Cc1ccc(Oc2ccccc2)cc1,0.4,-1.2,12.2,125.6*,108.6*,101.8*,-0.8,99.1*
CNC[C@H]1OCCCC[C@H](C)Oc2ccc(NS(C)(=O)=O)cc2C(=O)N([C@@H](C)CO)C[C@@H]1C,-2.1,4.5,1.9,100.8*,-26.2,-4.7,-14.7,-25.4
COc1ccc(S(=O)(=O)N(C)C[C@H]2Oc3cc(-c4ccccc4OC)ccc3S(=O)(=O)N([C@H](C)CO)C[C@H]2C)cc1,-2.6,2.3,-62.0,122.9*,98.5*,58.2,20.9,36.6*
Cc1noc(C)c1NC(=O)N(C)C[C@@H]1OCc2cn(nn2)CCCC(=O)N([C@H](C)CO)C[C@@H]1C,-0.7,-1.1,1.0,?,15.6,-1.6,-3.1,-11.6
